# Results: the RNAGym collection of RNA variant scans (doi:10.1126/science.aae0568)
# Variants at the floor of the assay were thinned out.
# B1: tRNA (parent)
# chain: GUUCCGUUGGCGUAAUGGUAACGCGUCUCCCUCCUAAGGAGAAGACUGCGGGUUCGAGUCCCGUACGGAACG
# Variants of: B1
# Test: yeast fitness relative to wild type (ratio to wild type); higher = fitter; tRNA-Arg(CCU), competitive growth, 37 C, YPD
# Method in brief: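 Changes in genotype frequencies gave Darwinian fitness relative to wild type. Frequencies were read by 100-nucleotide paired-end sequencing of gene amplicons before and after pooled Saccharomyces cerevisiae strains, carrying tRNA-Arg(CCU) gene variants at the native locus, were competed in YPD at 37°C for 24 hours in six replicates. A genotype was kept only with ≥ 100 starting reads, and estimates < 0.5 were set to 0.5.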
row,Variant,yeast fitness
1,GUUCCGUUGAAGUAAUGGUAAUGCGUCUCCCUCGUAAGGAGACGACUCCGGGUUCGAGUCCCGUACGGAACG [G10A C11A C22U C34G A43C G48C],0.585
2,GUUCCGUUGACGUAAUGGUAAUGCGUCUCCCUCCUAAGGAGAAGACUGCGGGUUCCAGUCCCGUACGGAACG [G10A C22U G56C],0.566
3,GUUCCGUUGAAGUAAGGGUAACGCGUCUCCCUCCUAAAGAGUAGACUGCGGGUUCGAGUCCCGUACGGAACG [G10A C11A U16G G38A A42U],≤ 0.5
4,GUUCCGUUGAUGUAAUGGUAACGCGUCUACCUCAUAAGGAGAAAACUGCGGGUUCGAGUCCCGUAGGGAACG [G10A C11U C29A C34A G44A C66G],0.545
5,GUUCCGUUGAGGUAAUGGUAACGCGUCUCCCUCCUAAGGACAAGUCUGCGGGUUCGAGUCCCGUACGGAACG [G10A C11G G41C A45U],≤ 0.5
6,GUUCCGUUGACGUAAUGGUAAUGCGUCUCCCUCCUAAGGAGAAGGCUGCGGGUUCGAGUCCCGUACGGAACG [G10A C22U A45G],≤ 0.5
7,GUUCCGUUGACGUAAUGGUAACGCGUCUCCCUCCUAAGGAGAAGACUGCGGGUUCGAGUCCCGUACGGAGCG [G10A A70G],0.743
8,GUUCCGUUGAAGUGGUGGUAACGCGUCUCCCUCCUAAGGAGAAGACUGCGGGUUCGAGUCCCGUACGGAACG [G10A C11A A14G A15G],≤ 0.5
9,GUUCCGUUGACGUAAUGGUAAUGCGUCUCCCUCCUAAGGAGAAGACCGCGGGUUCGAGUCCCGUACGGAACG [G10A C22U U47C],≤ 0.5
10,GUUCCGUUGACGUAAUGGUAACGAGUAUCCCUCCUAAGGAGAAGGCUGCGGGUUCGAGUCCCGUACGGAACG [G10A C24A C27A A45G],≤ 0.5
11,GUUCCGUUGACGUAAUGGUAACGAGUCUCCCUCCUAAGGAGAAAACUGCGGGUUCGAGUCCCGUACGGAACG [G10A C24A G44A],0.553
12,GUUCCGUUGACGUAAUGGUAACGGGUCUCCCUCCUAAGGAGAGGACUGCGGGUUCGAGUCCCGUACGGAACG [G10A C24G A43G],≤ 0.5
13,GUUCCGUUGAGGUAAUGGUAACGCGUCUCCCUCCUAAGGAGAAGACUGCGGGUUCGAGUACCGUACUGAACG [G10A C11G C60A G67U],0.512
14,GUUCCGUUGAGGUAAUGGUAACGCGUCACCCUUCUAAAGAGAAGACUGUGGGUUCGAGUCCCGUACGGAACG [G10A C11G U28A C33U G38A C49U],≤ 0.5
15,GUUCCGUUGACGUAAUGGUAAUGCGUCUCCCUCCUAAGGAGAAGACUGCGGGUUCCAGUCCCGUACGGUACG [G10A C22U G56C A69U],≤ 0.5
16,GUUCCGUUGACGUAAUGGUAACGCGUCUCCCUCCUAAGGAGAAGACUGCGGGUUCGAGUCCCGUGCGGAACG [G10A A65G],0.627
17,GUUCCGUUGAAGUAAGGGUAACGCGUCUCCCUCCUAAGGAGAAGACUGCGGGUUCGAGUCCCGUACGGGACG [G10A C11A U16G A69G],0.538
18,GUUCCGUUGACGUAAUGGUAACGGGUCUCCCUCUUAAGGAGAAGACUGCGGGUUCGAGUCCCGUACGGAACG [G10A C24G C34U],≤ 0.5
19,GUUCCGUUGAAGUAAUGGUAACGCGUCUCCCUCCUAAGCAGAACACUGCGGCCUCGAGUCCCGUAGGGAACG [G10A C11A G39C G44C G52C U53C C66G],≤ 0.5

row,Variant,yeast fitness
1,GUUCCGUUGAAGUAAUGGUAACGCGUCUCCCUCCUAAGGAGAAGACUGCGGGUUCGAGUCCCGUACGGAACG [G10A C11A],0.636
2,GUUCCGUUGAAGUAAUGGUAACGCGUCUACCUCCUAAGGAGAAGACUGCGGGUUCGAGUCCCGUAUGGAACG [G10A C11A C29A C66U],≤ 0.5
3,GUUCCGUUGAAGUACUGGUAACGAGUCUCCCUCAUAAGGAGAAGAGUGCGGGUUCGAGUCCCGUACGGAACG [G10A C11A A15C C24A C34A C46G],0.559
4,GUUCCGUUGAAGUAAUGGUAACGCGUCUCCCUCCUAAGGAGAAGACUGCGGGUUCGAGUACCGUACGGAACG [G10A C11A C60A],≤ 0.5
5,GUUCCGUUGAUGUAAUGGUAACGCGUCUCCCUCCUAAGGAGAUGACUGCGGGUUCGAGUUCCGUACGGAACG [G10A C11U A43U C60U],≤ 0.5
6,GUUCCGUUGACGUAAUGGUAAGGCGUCUCCCUCCUAGAGAGAAGACUGCGGGUUCGAGUCCCGUACGGAACG [G10A C22G A37G G38A],≤ 0.5
7,GUUCCGUUGAUGUAGUGGUAACGCGUCUCUCUCCUAAGGAGAAGACUGCGGGUUCGAGUGCCGUACGGAACG [G10A C11U A15G C30U C60G],≤ 0.5
8,GUUCCGUUGAUGUAAUGGUAACGCGUCUCCCUCCUAAGGAGAAGACUGCGGGUUCGACUCCCGUUCGGAACG [G10A C11U G58C A65U],≤ 0.5
9,GUUCCGUUGACGUAAUGGUAAGGCGUCUCCCUCCUAGAGAGAAGACUGCGCGGUCGAGUCCCGUACGGAACG [G10A C22G A37G G38A G51C U53G],≤ 0.5
10,GUUCCGUUGAAGUACUGGUAACGAGUCUCCCUCAUAAGGAGAAGAGUGCGGGUUCGAGUCCCGUACCGAACG [G10A C11A A15C C24A C34A C46G G67C],≤ 0.5
11,GUUCCGUUGACGUAAUGGUAAGGCGUCUCCCUCCUAAGGAGAAGACUGCGGGUUCGAGUCCCGUACGGAACG [G10A C22G],0.637
12,GUUCCGUUGACGUAAUGGUAAAGCGUCUCCCUCCUAAGGAGAAGACUGCGGGUUCGAGUCCCGUACGGAACG [G10A C22A],0.717
13,GUUCCGUUGACGUAAUGGUAACGAGUCUCCCUCCUAAGGAGAAGCCUGCGGGUUCGUGUCCCGUACGGAACG [G10A C24A A45C A57U],0.63
14,GUUCCGUUGACGUAAUGGUAACGGGUCUCCCUCCUAAGGGGAAGAGUGCGGGUUCGAGUCCCGUACGGAACG [G10A C24G A40G C46G],0.556
15,GUUCCGUUGACGUAAUGGUAAGGCGUUUCCCUCCUAAGGAGAAGACUGCGGGUUCAAGUCCCGUACGGAACG [G10A C22G C27U G56A],≤ 0.5
16,GUUCCGUUGACGUAAUGGUAACGAGUCUCCCUCCUAAGGAGAAAACUGCGGGUUCGAGUCCCGUUCGGAACG [G10A C24A G44A A65U],≤ 0.5
17,GUUCCGUUGAGGUAAUGGUAACGCGUCUCGCUCCUAAGGAGAAGACUGCGGGUUCGGAACCCGUACGGAACG [G10A C11G C30G A57G G58A U59A],≤ 0.5
18,GUUCCGUUGAUGUAAUGGUAAUGCGUCUCCCUCCUAAGGAGAAGACUGCGGGUUCGUGUCCCGUACGGAACG [G10A C11U C22U A57U],≤ 0.5
19,GUUCCGUUGACGUAAUGGUAACGGGUUUCCCUCCUAAGGAGAAGACUGCGGGUUCGAGUCCCGUACGGAACG [G10A C24G C27U],0.547
